Measurements from ChEMBL document CHEMBL1240360, “TMC278, a next-generation nonnucleoside reverse transcriptase inhibitor (NNRTI), active against wild-type and NNRTI-resistant HIV-1” (Antimicrob Agents Chemother, 2010).
Values belong to the compound of their own block, whether it stands above or below them.

Key:
MT4 = assay: Cytotoxicity against human MT4 cells by cell based assay
Summary of the method: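 Cytotoxicity in MT4 cells from cell-based assays gave a 50% cytotoxic concentration, reported as a median with first- to third-quartile values over the stated number of experiments.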

[1] = tested on: Human immunodeficiency virus 2; assay: Antiviral activity against Human immunodeficiency virus 2 ROD infected in human MT4 cells assessed as reduction in virus induced cytopathicity; format: functional, organism-based; settings: Human immunodeficiency virus 2, ISOLATE ROD
Summary of the method: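 MT4 cells (1.5 × 10^5/ml) infected with HIV (MOI 0.01) were added to serial compound dilutions and incubated 5 days at 37°C in 5% CO2. Protection from virus-induced cell death was read by MTT tetrazolium colorimetry, giving an EC50 in micromolar.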

[2] = tested on: Human immunodeficiency virus 1; assay: Antiviral activity against Human immunodeficiency virus 1 subtype AG infected in human MT4 cells assessed as reduction in virus induced cytopathicity; format: functional, organism-based
Summary of the method: (§1)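 Recombinant viruses were made by recombining patient-derived HIV-1 RT-PR sequences into an RT-PR-deleted HXB2 proviral clone transfected into MT4 cells. Subtype was assigned from PR/RT sequence by Smith-Waterman alignment to HXB2. MT4 cells (1.5 × 10^5/ml) were infected at MOI 0.01 with serially diluted compound for 5 days at 37°C. Viability was read by MTT and EC50 derived.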

[3] = tested on: Human immunodeficiency virus 1; assay: Antiviral activity against Human immunodeficiency virus 1 subtype D isolate 92UG035 infected in human PBMC cells by cell based assay; settings: Human immunodeficiency virus 1, subtype D 92UG035, PBMC
[4] = tested on: Human immunodeficiency virus 1; assay: Antiviral activity against Human immunodeficiency virus 1 subtype A isolate 92UG029 infected in human PBMC cells by cell based assay; settings: Human immunodeficiency virus 1, subtype A isolate 92UG029, PBMC
[5] = tested on: Human immunodeficiency virus 1; assay: Antiviral activity against Human immunodeficiency virus 1 subtype F isolate 93BR019 infected in human PBMC cells by cell based assay; settings: Human immunodeficiency virus 1, subtype F isolate 93BR019, PBMC
[6] = tested on: Human immunodeficiency virus 1; assay: Antiviral activity against Human immunodeficiency virus 1 subtype C isolate 93IN101 infected in human PBMC cells by cell based assay; settings: Human immunodeficiency virus 1, subtype C isolate 93IN101, PBMC
[7] = tested on: Human immunodeficiency virus 1; assay: Antiviral activity against Human immunodeficiency virus 1 subtype F isolate 93BR020 infected in human PBMC cells by cell based assay; settings: Human immunodeficiency virus 1, subtype F isolate 93BR020, PBMC
[8] = tested on: Human immunodeficiency virus 1; assay: Antiviral activity against Human immunodeficiency virus 1 3B infected in human MT4 cells assessed as reduction in virus induced cytopathicity; format: functional, organism-based
Summary of the method: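 MT4 cells (1.5 × 10^5/ml) infected with HIV-1 IIIB at MOI 0.01 and added to serially diluted compound. Cultures incubated 5 days at 37°C under 5% CO2. Cell viability, as protection from virus-induced killing, read by MTT tetrazolium colorimetry. EC50 reported as median with first to third quartiles over n experiments.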

[9] = tested on: Human immunodeficiency virus 1; assay: Antiviral activity against Human immunodeficiency virus 1 subtype C infected in human MT4 cells assessed as reduction in virus induced cytopathicity; format: functional, organism-based; summary of the method: as §1
[10] = tested on: Human immunodeficiency virus 1; assay: Antiviral activity against Human immunodeficiency virus 1 subtype (H) infected in human MT4 cells assessed as reduction in virus induced cytopathicity; format: functional, organism-based; summary of the method: as §1
[11] = tested on: Human immunodeficiency virus 1; assay: Antiviral activity against Human immunodeficiency virus 1 subtype BG infected in human MT4 cells assessed as reduction in virus induced cytopathicity; format: functional, organism-based; summary of the method: as §1
[12] = tested on: Human immunodeficiency virus 1; assay: Antiviral activity against Human immunodeficiency virus 1 subtype O isolate BCF03 infected in human PBMC cells by cell based assay; settings: Human immunodeficiency virus 1, subtype O isolate BCF03, PBMC
[13] = tested on: Human immunodeficiency virus 1; assay: Antiviral activity against Human immunodeficiency virus 1 subtype O isolate BCF02 infected in human PBMC cells by cell based assay; settings: Human immunodeficiency virus 1, subtype O isolate BCF02, PBMC
[14] = tested on: Human immunodeficiency virus 1; assay: Antiviral activity against Human immunodeficiency virus 1 subtype G isolate G3 infected in human PBMC cells by cell based assay; settings: Human immunodeficiency virus 1, subtype G isolate G3, PBMC
[15] = tested on: Human immunodeficiency virus 1; assay: Antiviral activity against Human immunodeficiency virus 1 subtype E isolate 92TH006 infected in human PBMC cells by cell based assay; settings: Human immunodeficiency virus 1, subtype E 92TH006, PBMC
[16] = tested on: Human immunodeficiency virus 1; assay: Antiviral activity against Human immunodeficiency virus 1 subtype O misolate BCF01 infected in human PBMC cells by cell based assay; settings: Human immunodeficiency virus 1, subtype O isolate BCF01, PBMC
[17] = tested on: Human immunodeficiency virus 1; assay: Antiviral activity against Human immunodeficiency virus 1 subtype D infected in human MT4 cells assessed as reduction in virus induced cytopathicity; format: functional, organism-based; summary of the method: as §1
[18] = tested on: Human immunodeficiency virus 1; assay: Antiviral activity against Human immunodeficiency virus 1 subtype D isolate 92UG024 infected in human PBMC cells by cell based assay; settings: Human immunodeficiency virus 1, subtype D 92UG024, PBMC
[19] = tested on: Human immunodeficiency virus 1; assay: Antiviral activity against Human immunodeficiency virus 1 subtype G infected in human MT4 cells assessed as reduction in virus induced cytopathicity; format: functional, organism-based; summary of the method: as §1
[20] = tested on: Human immunodeficiency virus 1; assay: Antiviral activity against Human immunodeficiency virus 1 subtype F1 infected in human MT4 cells assessed as reduction in virus induced cytopathicity; format: functional, organism-based; settings: Human immunodeficiency virus 1, subtype F1, MT4; summary of the method: as §1
[21] = tested on: Human immunodeficiency virus 1; assay: Antiviral activity against Human immunodeficiency virus 1 subtype E isolate CMU08 infected in human PBMC cells by cell based assay; settings: Human immunodeficiency virus 1, subtype E isolate CMU08, PBMC
[22] = tested on: Human immunodeficiency virus 1; assay: Antiviral activity against Human immunodeficiency virus 1 subtype B isolate 93BR021 infected in human PBMC cells by cell based assay; settings: Human immunodeficiency virus 1, subtype B isolate 93BR021, PBMC
[23] = tested on: Human immunodeficiency virus 1; assay: Antiviral activity against Human immunodeficiency virus 1 subtype A isolate 92RW020 infected in human PBMC cells by cell based assay; settings: Human immunodeficiency virus 1, subtype A isolate 92RW020, PBMC
[24] = tested on: Human immunodeficiency virus 1; assay: Antiviral activity against Human immunodeficiency virus 1 subtype B isolate WEJO infected in human PBMC cells by cell based assay
[25] = tested on: Human immunodeficiency virus 1; assay: Antiviral activity against Human immunodeficiency virus 1 subtype F isolate 93BR029 infected in human PBMC cells by cell based assay; settings: Human immunodeficiency virus 1, subtype F isolate 93BR029, PBMC
[26] = tested on: Human immunodeficiency virus 1; assay: Antiviral activity against Human immunodeficiency virus 1 subtype C isolate 93MW959 infected in human PBMC cells by cell based assay; settings: Human immunodeficiency virus 1, subtype C isolate 93MW959, PBMC
[27] = tested on: Human immunodeficiency virus 1; assay: Antiviral activity against Human immunodeficiency virus 1 subtype AE infected in human MT4 cells assessed as reduction in virus induced cytopathicity; format: functional, organism-based; summary of the method: as §1
[28] = tested on: Human immunodeficiency virus 1; assay: Antiviral activity against Human immunodeficiency virus 1 subtype D isolate 92UG001 infected in human PBMC cells by cell based assay; settings: Human immunodeficiency virus 1, subtype D isolate 92UG001, PBMC
[29] = tested on: Human immunodeficiency virus 1; assay: Antiviral activity against Human immunodeficiency virus 1 subtype C isolate 92BR025 infected in human PBMC cells by cell based assay; settings: Human immunodeficiency virus 1, subtype C isolate 92BR025, PBMC
[30] = tested on: Human immunodeficiency virus 1; assay: Antiviral activity against Human immunodeficiency virus 1 subtype A isolate 92UG037 infected in human PBMC cells by cell based assay; settings: Human immunodeficiency virus 1, subtype A isolate 92UG037, PBMC
[31] = tested on: Human immunodeficiency virus 1; assay: Antiviral activity against Human immunodeficiency virus 1 subtype A1 infected in human MT4 cells assessed as reduction in virus induced cytopathicity; format: functional, organism-based; settings: Human immunodeficiency virus 1, subtype A1, MT4; summary of the method: as §1
[32] = tested on: Human immunodeficiency virus 1; assay: Antiviral activity against Human immunodeficiency virus 1 subtype G isolate RU132 infected in human PBMC cells by cell based assay; settings: Human immunodeficiency virus 1, subtype G isolate RU132, PBMC
[33] = tested on: Human immunodeficiency virus 1; assay: Antiviral activity against Human immunodeficiency virus 1 subtype E isolate 93TH073 infected in human PBMC cells by cell based assay; settings: Human immunodeficiency virus 1, subtype E 93TH073, PBMC
[34] = tested on: Human immunodeficiency virus 1; assay: Antiviral activity against Human immunodeficiency virus 1 subtype B isolate JR-CSF infected in human PBMC cells by cell based assay
[35] = tested on: Human immunodeficiency virus 1; assay: Antiviral activity against Human immunodeficiency virus 1 subtype G isolate JV1083 infected in human PBMC cells by cell based assay; settings: Human immunodeficiency virus 1, subtype G isolate JV1083, PBMC

EC50 [1]: 24.8 µM
Structure (SMILES): O=C1Nc2ccc(Cl)cc2[C@@](C#CC2CC2)(C(F)(F)F)O1 [EFAVIRENZ]
Activity (MT4): 40.02 µM

Structure (SMILES): Cc1cc(C#N)cc(C)c1Oc1nc(Nc2ccc(C#N)cc2)nc(N)c1Br [ETRAVIRINE]
EC50 [2]: 0.46 nM | EC50 [3]: 0.44 nM | EC50 [4]: 1.45 nM | EC50 [5]: 0.46 nM | EC50 [6]: 2.72 nM | EC50 [7]: 1.08 nM | EC50 [8]: 2.73 nM | EC50 [9]: 0.52 nM | EC50 [10]: 0.51 nM | EC50 [11]: 0.67 nM | EC50 [12]: 149 nM | EC50 [13]: 52.8 nM | EC50 [14]: 0.66 nM | EC50 [15]: 0.5 nM | EC50 [16]: 16.4 nM | EC50 [17]: 1.13 nM | EC50 [18]: 3.18 nM | EC50 [19]: 0.24 nM | EC50 [20]: 0.35 nM | EC50 [21]: 3.47 nM | EC50 [22]: 1.35 nM | EC50 [23]: 0.48 nM | EC50 [24]: 0.43 nM | EC50 [25]: 1.06 nM | EC50 [26]: 1.01 nM | EC50 [27]: 0.65 nM | EC50 [28]: 0.9 nM | Activity (MT4): > 64 µM | EC50 [29]: 1.7 nM | EC50 [30]: 1.42 nM | EC50 [31]: 1.39 nM | EC50 [32]: 1.7 nM | EC50 [33]: 0.21 nM | EC50 [1]: 5.67 µM | EC50 [34]: 1.02 nM | EC50 [35]: 1.45 nM
